Experimental data of several laboratories.
Each line is one published result; the experiments were not run side by side.
Target: Serine/threonine-protein kinase Nek9 (NEK9, Homo sapiens, UniProt Q8TD19)
Residues used in one study (Q8TD19 1-979): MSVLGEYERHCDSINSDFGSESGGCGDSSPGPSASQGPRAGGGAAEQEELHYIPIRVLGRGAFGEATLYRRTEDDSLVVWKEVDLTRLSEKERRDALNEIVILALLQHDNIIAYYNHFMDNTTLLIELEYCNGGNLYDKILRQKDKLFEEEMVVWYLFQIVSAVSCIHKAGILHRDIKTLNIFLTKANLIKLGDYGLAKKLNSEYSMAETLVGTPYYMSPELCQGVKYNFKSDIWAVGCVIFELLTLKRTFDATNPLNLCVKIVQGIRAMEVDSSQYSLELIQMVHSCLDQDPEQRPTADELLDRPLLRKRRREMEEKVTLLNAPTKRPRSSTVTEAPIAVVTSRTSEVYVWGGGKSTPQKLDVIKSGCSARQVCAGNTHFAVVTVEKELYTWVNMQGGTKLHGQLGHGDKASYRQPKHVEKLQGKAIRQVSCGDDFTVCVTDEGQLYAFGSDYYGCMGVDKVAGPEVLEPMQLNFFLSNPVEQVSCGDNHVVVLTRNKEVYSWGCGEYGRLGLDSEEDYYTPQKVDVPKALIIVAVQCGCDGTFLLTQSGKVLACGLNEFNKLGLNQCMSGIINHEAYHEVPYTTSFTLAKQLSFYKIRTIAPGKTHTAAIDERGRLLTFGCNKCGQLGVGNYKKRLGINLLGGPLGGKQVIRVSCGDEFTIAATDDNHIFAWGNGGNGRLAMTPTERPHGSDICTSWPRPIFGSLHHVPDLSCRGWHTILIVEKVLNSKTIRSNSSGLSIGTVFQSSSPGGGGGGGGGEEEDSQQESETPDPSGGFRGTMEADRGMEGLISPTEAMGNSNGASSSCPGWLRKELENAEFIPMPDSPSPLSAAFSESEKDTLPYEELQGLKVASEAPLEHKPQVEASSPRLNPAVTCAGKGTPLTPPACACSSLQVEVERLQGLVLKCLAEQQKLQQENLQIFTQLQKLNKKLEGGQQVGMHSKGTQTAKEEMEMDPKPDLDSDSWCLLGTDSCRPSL

SMILES	test	setting	remaining binding
Cc1nc(Cc2cccc(C(F)(F)F)c2)sc1-c1ccc(C(N)=O)nc1	cell-free assay, competition with immobilised ligand	1 µM	100%
C[C@@H]1CCN(c2nccc(-c3cnn4ncccc34)n2)C1	binding	1 µM	81%
CCCOc1ccc([C@H]2[C@H](C(=O)O)[C@@H](c3ccc4c(c3)OCO4)CN2CC(=O)Nc2c(CC)cccc2CC)cc1	cell-free assay, competition with immobilised ligand	1 µM	95%
CNC(=O)[C@@H]1CC[C@@H](n2c(-c3ccc4cnccc4c3)nc3ccc(C(=O)NCc4cccc(C(N)=O)c4)cc32)C1	binding, competition with immobilised ligand	1 µM	100%
Nc1ncc2c(n1)-c1c([nH]c3ccc(C#CC4CC4)cc13)CCCC2	binding, competition with immobilised ligand	1 µM	91%
COc1ccnn2ncc(-c3ccnc(N(C)C)n3)c12	binding	1 µM	100%
O=C1NC(c2ccccn2)Sc2ccccc21 (stereo not shown)	cell-free assay, competition with immobilised ligand	1 µM	75%
F[C@@H]1CCN(c2nccc(-c3cnn4ncccc34)n2)C1	binding	1 µM	100%
NS(=O)(=O)c1cc(NC(=O)C2(c3ccccc3Cl)CC2)ccc1Oc1cccc(Cl)c1	cell-free assay, competition with immobilised ligand	1 µM	94%
Cc1cnc(Nc2ccc(C(=O)N3CCC(N4CCCC4)CC3)cc2)nc1-c1cc2ccccc2s1	binding, competition with immobilised ligand	1 µM	14%
Cc1c(NC(=O)c2cc(C(N)=O)nc3cc(F)ccc23)c(C(F)(F)F)nn1Cc1ccc(C#N)cc1	cell-free assay, competition with immobilised ligand	1 µM	95%
O=C(NCC1CCOCC1)c1n[nH]cc1NC(=O)c1c(F)cccc1F	binding, competition with immobilised ligand	1 µM	92%
Cn1nc(C(=O)NCc2ccc(C(=O)O)cc2)cc1-c1ccc2[nH]ccc2c1	cell-free assay, competition with immobilised ligand	0.1 µM	99%
Cc1cnn2ncc(-c3ccnc(N(C)C)n3)c2c1	binding	1 µM	100%
O=C(c1ccc(Nc2nccc(-c3cc4ccccc4s3)n2)cc1)N1CCC(N2CCCC2)CC1	binding, competition with immobilised ligand	1 µM	100%
CN(C)c1nccc(-c2cnn3ncccc23)n1	binding	1 µM	100%
O=C(c1ccc(Nc2ncc(Cl)c(-c3cc4ccccc4s3)n2)cc1)N1CCC(N2CCCC2)CC1	binding, competition with immobilised ligand	1 µM	33%
CN(c1nccc(-c2cnn3ncccc23)n1)C1CC1	binding	1 µM	100%
C[C@@H](c1ccc(-n2cnc3c(N)ncnc32)cc1)N1CCc2nn(C)c(Cc3ccccc3)c2C1=O	binding, competition with immobilised ligand	0.1 µM	94%
CN(C)c1nccc(-c2cnc3ncccn23)n1	binding	1 µM	88%
COc1cnc(Nc2cccc(S(N)(=O)=O)c2)nc1N1CCN(c2ccccc2)C(=O)C1	binding, competition with immobilised ligand	1 µM	99%
FC(F)(F)Oc1cccc(-c2cnc3ccc(-c4ccncc4)nn23)c1	cell-free assay, competition with immobilised ligand	5 µM	91%
